Measurements reported in ChEMBL document CHEMBL4513216, “Probing the Open Global Health Chemical Diversity Library for Multistage-Active Starting Points for Next-Generation Antimalarials” (ACS Infect Dis, 2020).

assay: Toxicity liver stage against HepG2, at 10uM; format: cell-based; set-up: test concentration 10 uM, cell line HepG2-A16-CD81EGFP; conditions: human, HepG2-A16-CD81EGFP cells; read-out: INHIBITION
Method in brief: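 Uninfected HepG2-A16-CD81EGFP cells, 3 × 10^3 per well, 1536-well, plated on prespotted compound at 10 μM final, parasite-free screening media added to match infected plates; puromycin 10 μM positive, DMSO 0.5% negative; run in parallel with 48 h PbLuc assay at 37 °C, 5% CO2; viability by CellTiter-Glo luminescence, normalized to controls.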

Row | Structure (SMILES) | cytotoxicity at 10 µM [%]
1 | COCCn1ccc2c(NC(=O)c3n[nH]c4c3CCCC4)cccc21 | 10.3
2 | O=C(Nc1nc2c(s1)CN(S(=O)(=O)C1CC1)CC2)c1ccc(=O)[nH]c1 | -11.1
3 | COC1CCN(S(=O)(=O)N2C[C@H](c3ccccc3)[C@@H](N)C2)CC1 | 11.8
4 | N#Cc1ccc(CC(=O)N2CCC(Nc3cccnn3)CC2)cc1 | -4.11
5 | CCN1C(=O)CCCC12CCCN(C(=O)c1conc1C)C2 (stereo unspecified) | 4.57
6 | Cc1cc(-c2ccccc2C(=O)O)nc(C2CCCN2S(C)(=O)=O)n1 (stereo unspecified) | -3.67
7 | CC(C)c1cc(O)nc(C2CCCN2C(=O)C2CC2)n1 (stereo unspecified) | -25.1
8 | COCC1CC2(CCN(Cc3cccnc3)CC2)CN1c1ncccn1 (stereo unspecified) | 3.71
9 | COc1cccc(CN2CCCC3(CCN(C(CO)CO)C3)C2)c1 (stereo unspecified) | -5.96
10 | N#Cc1ccsc1NC(=O)CCN1CCn2c(nnc2C2CC2)C1 | -5.65
11 | CC(=O)N1CCC(C(=O)NCCN2CCC(C)CC2)CC1 | 12.8
12 | CN(C)c1ncnc2c1CCN(S(=O)(=O)c1ccccc1C(F)(F)F)C2 | 21.3
13 | Cc1cccc(C(=O)N2C[C@@H]3CC[C@H](Oc4cccc(F)c4)[C@@H]3C2)n1 | -14.7
14 | CC(C)c1nnc(CCC(=O)N2CCCC(c3cnccn3)C2)o1 (stereo unspecified) | 1.88
15 | O=C(c1ccccn1)N1CCC2(CC1)C(=O)Nc1ccccc12 | -145
16 | Cc1nc(C)n(CC2CN(c3ncccc3C#N)CCO2)n1 (stereo unspecified) | -10.1
17 | Cc1c(F)cccc1S(=O)(=O)NCC(C)(C)CC(C)O (stereo unspecified) | -8.29
18 | CCN1CCC(N2CCC(c3nc(C)cc(C)n3)C2)CC1 (stereo unspecified) | 5.15
19 | COCCN(C)C(C(=O)O)c1cc(Cl)ccc1OC (stereo unspecified) | -6.92
20 | CN1CCC(Cc2cc(N(C)C)ncn2)C1 (stereo unspecified) | 3.19
21 | CC(NCc1cnc(C2CCC2)s1)c1cccc(-n2cccn2)c1 (stereo unspecified) | 2.34
22 | Cc1ccc(NC(=O)c2cccc(OCc3nnnn3C)c2)nc1 | 4.4
23 | Cc1nn(C)c(C)c1C(=O)NCc1ccnc(OCC(F)(F)F)c1 | -10.7

Row | Structure (SMILES) | cytotoxicity at 10 µM [%]
24 | CC(=O)N(CCc1ccccc1)CC(=O)Nc1ccccc1C#N | 6.59
25 | CN1Cc2nc[nH]c2C[C@H]1C(=O)NC1CCCCC1 | 0.0515
26 | CN1CCN2CCN(Cc3cnc(NCc4ccccc4)nc3)CC2C1 (stereo unspecified) | -16.8
27 | CCc1cccc(C)c1NC(=O)NCCCN(CC)S(C)(=O)=O | 4.87
28 | CO[C@H]1C[C@@H](O)C12CCN(C(=O)NCc1ccco1)CC2 | -2.04
29 | CCN1CCCC(CN2CCn3nc(CNC(=O)N(C)C)cc3C2)C1 (stereo unspecified) | -2.96
30 | O=C(N[C@@H]1CN(Cc2cccs2)[C@@H]2COC[C@@H]21)C1CCC1 | 9.34
31 | c1ccc(CN2CCc3ncnc(-c4ccoc4)c3CC2)nc1 | -79
32 | COCC(O)CN1CCC(=O)N(Cc2ccco2)Cc2ccccc21 (stereo unspecified) | -5.62
33 | CCn1cc(C(=O)Nc2ccc(C)cc2C(=O)NC)cn1 | 5.81
34 | N#CC1(C(=O)N2CCCN(c3nccs3)CC2)CCCC1 | -11.1
35 | O=C(Nc1cccnc1)[C@H]1C[C@H]2OCC[C@H]2N(C(=O)c2ccsc2)C1 | -1.24
36 | NC(=O)c1cnc(NC2CCN(C(=O)C3CC3)CC2)c(Cl)c1 | -14.2
37 | COc1ccsc1C(=O)N1CCCC(n2nc(C)cc2C)C1 (stereo unspecified) | -9.41
38 | Cc1noc([C@H]2C[C@H]3OCC[C@H]3N(Cc3cccs3)C2)n1 | -96.3
39 | CC(=O)N1CC[C@@H]2CN(Cc3ccncc3)S(=O)(=O)[C@@H]2CC1 | 5.07
40 | CCS(=O)(=O)CCN1CCCC1c1noc(C)n1 (stereo unspecified) | -10.4
41 | CC(C)CNc1nc2c(cc1C(=O)NCC1CC1)CCNCC2 | -2.79
42 | COc1ccc(CCC2CCCCN2)cc1 (stereo unspecified) | -9.83
43 | O=C(c1ccsc1)N1C[C@H]2CCC[C@@]2(COCc2cccnc2)C1 | -2.86
44 | O=C(c1ccc(=O)[nH]c1)N1CCCC2(C=Cc3ccccc3O2)CC1 (stereo unspecified) | 12.5
45 | Cn1nc(CNC(=O)C2CCCCC2)cc1C1CC1 | -4.56
46 | CSCC(=O)NCc1cc(Br)ccc1OC(F)F | -8.22

Row | Structure (SMILES) | cytotoxicity at 10 µM [%]
47 | Cc1noc(C2CN(Cc3ccc4c(c3)CCO4)C2)n1 | -0.478
48 | CC(NS(C)(=O)=O)C(=O)Nc1ccc2oc(C3CC3)nc2c1 (stereo unspecified) | 2.78
49 | CCCC(Cn1cnc(-c2ccccc2)c1-c1cncn1CC)N(C)C (stereo unspecified) | 7.59
50 | CCC1CCCN(C(=O)NCc2cccnc2-n2cccn2)C1 (stereo unspecified) | -0.734
51 | CC(C)C(C)(O)CNC(=O)Nc1ccccn1 (stereo unspecified) | 4.77
52 | O=S(=O)(CC1CCCO1)Nc1cc(Cl)ccc1-n1cccn1 (stereo unspecified) | 3.55
53 | CC(Cn1ccnc1)NC(=O)N1CCN(Cc2ccsc2)CC1 (stereo unspecified) | -6.33
54 | CCc1ccc(NC(=O)N2Cc3c(CN(C)C)nn(C)c3C2)cc1 | 5.62
55 | COC(=O)CCSc1nncn1-c1ccc(OC)nc1 | -2.09
56 | O=C(O)c1csc(S(=O)(=O)N2CCCc3ccc(F)cc32)c1 | 16.6
57 | COc1ccc(NC(=O)C2CCCO2)cc1OCc1cccnc1 (stereo unspecified) | -23.6
58 | CC(C)CN1C(=O)CC(N2CCN(c3ccc(F)cc3)CC2)C1=O (stereo unspecified) | 6.56
59 | CC(Cc1cccc(F)c1)NCc1cnc(N2CCN(C)CC2)nc1 (stereo unspecified) | -5.44
60 | Cc1noc(C)c1CN1CCc2ncc(CN(C)C)n2CC1 | 8.46
61 | O=C(c1cccc(CNS(=O)(=O)c2ccccc2F)c1)N1CCCC1 | -0.0481
62 | CN(C)CC1CN(Cc2coc(-c3cccs3)n2)CCO1 (stereo unspecified) | 4.48
63 | CC(Cc1ccco1)NC(=O)Nc1ccc(N2CCCC2)nc1 (stereo unspecified) | -3.31
64 | COCC(C)NC(=O)c1cn(C(C)(C)C)c2ncccc12 (stereo unspecified) | 2.69
65 | c1ccc(OCCCNCc2cccs2)nc1 | -0.336
66 | Cc1cccc(N2CCN(C(=O)c3c(C)nn(C)c3C)CC2)c1C | -7.28
67 | O=c1cc(CN2CCCC2)nc2n1CCCN(Cc1ccoc1)C2 | -123
68 | Cc1cn2c(n1)CCC(NC(=O)c1ccc(CS(C)(=O)=O)o1)C2 (stereo unspecified) | -5
69 | CCOc1cc(CNC(=O)N2CCC(Cc3cnn(C)c3)C2)ccn1 (stereo unspecified) | -8.29

Row | Structure (SMILES) | cytotoxicity at 10 µM [%]
70 | CN(C)CCN1C(=O)CCCC12CCCN(C(=O)c1cc[nH]n1)C2 (stereo unspecified) | -0.225
71 | O=C(CCc1nnc2ccccn2c1=O)NCc1ccco1 | -7.51
72 | CC(=O)N1CCN(Cc2ccc3c(c2)OCCO3)CC(O)C1 (stereo unspecified) | 4.14
73 | Cc1nnc(NCc2ccc(F)cc2)o1 | 0.217
74 | O=C(c1ccco1)N(c1ccc(F)cn1)C1CCOCC1 | -19.8
75 | CC(C)C1CN(C(=O)c2ccc(N3CCCC3)nc2)CCS1 (stereo unspecified) | -4.81
76 | CN(C)CCNC(=O)CCC1CCN(C(=O)c2ccc(O)cn2)CC1 | 1.23
77 | CCOC1COC2(CCN(c3cccc(C)n3)CC2)C1 (stereo unspecified) | -2.16
78 | O=C(NCCN1CCOCC1)NCc1ccccc1-n1cccn1 | -6.32
79 | Cn1c(=O)c2c(c3ccccc31)OC(C)(C)CC2 | 17.8
80 | CCn1nccc1C(=O)N1CCCCC1CCc1ccc(O)cc1 (stereo unspecified) | 2.62
81 | Cc1cc(N(C)C)nc(C2COCCN2Cc2cscn2)n1 (stereo unspecified) | -6.94
82 | Cc1nc(CN(C)C(=O)C2CC(=O)N(c3cccc(O)c3)C2)cs1 (stereo unspecified) | -0.968
83 | CSCC(C)(O)CNC(=O)c1cc(F)ccc1Br (stereo unspecified) | -5.41
84 | Cn1c(SCC(O)COCc2ccccc2Cl)nnc1C1CC1 (stereo unspecified) | -2.24
85 | CC(C)c1nccn1CCCNC(=O)c1ccc(-c2ccncc2)nc1 | -9.77
86 | O=C(NCc1ccccn1)[C@H]1COC[C@H]2CN(CC3CC3)C[C@H]21 | -80.8
87 | CCCc1ccc(CN2CCN(C(=O)N(C)C)[C@@H]3CS(=O)(=O)C[C@@H]32)o1 | 8.69
88 | CC1CCCN(S(=O)(=O)NCCNC(=O)c2ncccc2O)C1 (stereo unspecified) | 3.07
89 | Cn1cc(NC(=O)C2CC(c3ccccc3)C2)ccc1=O (stereo unspecified) | -4.42
90 | COCc1cnc2n1CCN(S(=O)(=O)N(C)C)C2C (stereo unspecified) | 16.8
91 | COC(=O)c1ccc(NS(=O)(=O)c2cnc(NC(C)=O)s2)cc1 | 9.35
92 | Cc1ccnc(NC(=O)C(C)Cn2cncn2)c1 (stereo unspecified) | 0.298

Row | Structure (SMILES) | cytotoxicity at 10 µM [%]
93 | CCOCC(=O)N1CC[C@H]2O[C@@H](C)C[C@H]2C1 | -67.9
94 | CS(=O)(=O)CC1(CNc2ccc(C#N)c(C(F)(F)F)c2)CC1 | 9.95
95 | COCc1cc(CNCc2c(C)n(CC(N)=O)c3ccccc23)n[nH]1 | -0.31
96 | Cc1ccc(CSc2ncc(Br)c(C(=O)O)n2)cc1 | -2.3
97 | CC(C)(C)c1nc(CN2CCCC2CCc2ccccc2)no1 (stereo unspecified) | -5.95
98 | Cn1cncc1C(=O)N1CCOC2(COCCN(CC3CC3)C2)C1 (stereo unspecified) | 9.17
99 | CN(Cc1cc(-c2ccccc2)no1)CC1CCCN1c1cccnn1 (stereo unspecified) | -9.09
100 | O=C(Nc1cccnc1)[C@@H]1COC[C@H]2CN(C3CCCC3)C[C@H]21 | 5.74
101 | Cc1cc(C(F)(F)F)n2nc(C3CCN(S(C)(=O)=O)CC3)cc2n1 | 0.065
102 | CCc1cc(O)nc(C2CCCN2C(=O)c2cccnc2)n1 (stereo unspecified) | -1.54
103 | Cc1cccc(CN2C[C@@H]3CN(C(=O)c4conc4C)C[C@@H]3C2=O)c1 | 2.66
104 | CCc1nnsc1C(=O)N1CCN(CC(O)C(C)(C)C)CC1 (stereo unspecified) | 0.542
105 | O=c1[nH]cnc2c1CCN(S(=O)(=O)c1ccc(Cl)cc1)C2 | -1.68
106 | Cn1cc(N)c(-c2nnc3n2CCCC3)n1 | -6.83
107 | CC(C)c1cc(N(C)Cc2cc(C3CC3)on2)n2nccc2n1 | 4.28
108 | CCN1CCCC(O)(c2nc(C)c(CCOc3ccc(F)cc3)s2)CC1 (stereo unspecified) | -22.4
109 | Cc1cc(NC(=O)NCCc2ccc(S(N)(=O)=O)cc2)n(C)n1 | -3.39
110 | Cc1nccc(-c2cccc(NCC(=O)N3CCOCC3)c2)n1 | -0.269
111 | Cn1ccnc1CN1CCC(c2nnc(Cn3cccn3)n2C)CC1 | 17.4
